Experimental findings from ChEMBL document CHEMBL1140079, “Discovery of orally bioavailable cathepsin S inhibitors for the reversal of neuropathic pain” (J Med Chem, 2008) are described below.

Data set [1] addresses Procathepsin L (Homo sapiens, UniProt P07711). Description: Inhibition of human recombinant cathepsin L by fluorescence assay. The essentials: (§1)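 Recombinant human enzymes in a fluorescence assay; substrate Z-Phe-Arg-MCA for cathepsins K and L, Z-Leu-Leu-Arg-MCA for cathepsin S. Means of two experiments, each run in duplicate; individual points within a 2-fold range of each other.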

In data set [2] the target is Cathepsin S (Homo sapiens, UniProt P25774). Description: Inhibition of human recombinant cathepsin S by fluorescence assay. The essentials:
as §1

For data set [3], the target named is T1, Cathepsin K (Homo sapiens, UniProt P43235).
T1 sequence (P43235 whole entry): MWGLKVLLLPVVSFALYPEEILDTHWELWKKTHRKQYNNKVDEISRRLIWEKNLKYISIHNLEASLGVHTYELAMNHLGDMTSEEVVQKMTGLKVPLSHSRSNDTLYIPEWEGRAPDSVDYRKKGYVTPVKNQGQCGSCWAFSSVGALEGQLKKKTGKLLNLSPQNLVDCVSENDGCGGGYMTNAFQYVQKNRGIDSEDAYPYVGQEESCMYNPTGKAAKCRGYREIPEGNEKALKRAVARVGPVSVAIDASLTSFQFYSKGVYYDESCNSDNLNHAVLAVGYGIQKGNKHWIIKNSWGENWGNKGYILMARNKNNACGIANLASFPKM
As to the kind of experiment: Inhibition of human recombinant cathepsin K by fluorescence assay. The essentials:
as §1

The species named for data set [4] is Rattus norvegicus. Description: Selectivity for rat cathepsin S glycine 137 mutant over rat cathepsin K. In outline:
(§2)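 Recombinant rat cathepsins in a fluorescence assay with MCA substrates: Z-Leu-Leu-Arg-MCA for cathepsin S (137Gly form), Z-Phe-Arg-MCA for K and L, and Z-Arg-Arg-MCA for B. IC50 values were taken as means ± SD of three experiments, and selectivity was compared from the IC50 values against the S enzyme and each other cathepsin.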

Data set [5] can be described thus: Inhibition of rat cathepsin S glycine 137 mutant by fluorescence assay. In outline:
(§3)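 Recombinant rat cathepsins K, L, S (137Gly and 137Cys forms) and mouse cathepsin S in a fluorescence assay. Substrates: Z-Phe-Arg-MCA for K and L, Z-Leu-Leu-Arg-MCA for S. IC50 reported as means ± SD of three experiments.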

The species entered for data set [6] is Rattus norvegicus. As to the kind of experiment: Selectivity for rat cathepsin S glycine 137 mutant over rat cathepsin B. In outline:
as §2

The nature of data set [7]: Cmax in Sprague-Dawley rat at 3 mg/kg, po by LC/MS analysis. More on the design: dose 3 mg/kg, route oral. The format is ADME, organism-based. The note with it: in vivo. In outline:
(§4)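 Male Sprague-Dawley rats dosed orally at 3 mg/kg as a suspension and intravenously at 1 mg/kg as a bolus. Plasma levels quantified by LC/MS. Oral AUC and Cmax dose-normalized to 1 mg/kg. Means ± SD of three individual experiments.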

For data set [8], the target named is Cathepsin S (Mus musculus, UniProt O70370). Description: Inhibition of mouse cathepsin S by fluorescence assay. In outline: as §3
Data set [9] is described as follows: Inhibition of rat cathepsin S cysteine 137 mutant by fluorescence assay. The essentials:
as §3

Data set [10] is described as follows: Volume of distribution in Sprague-Dawley rat at 1 mg/kg, iv and 3 mg/kg, po by LC/MS analysis. The format is ADME, organism-based. The settings on record: in vivo. The essentials: as §4
Data set [11] has as its target T2, Procathepsin L (Rattus norvegicus, UniProt P07154).
T2 sequence (P07154 whole entry): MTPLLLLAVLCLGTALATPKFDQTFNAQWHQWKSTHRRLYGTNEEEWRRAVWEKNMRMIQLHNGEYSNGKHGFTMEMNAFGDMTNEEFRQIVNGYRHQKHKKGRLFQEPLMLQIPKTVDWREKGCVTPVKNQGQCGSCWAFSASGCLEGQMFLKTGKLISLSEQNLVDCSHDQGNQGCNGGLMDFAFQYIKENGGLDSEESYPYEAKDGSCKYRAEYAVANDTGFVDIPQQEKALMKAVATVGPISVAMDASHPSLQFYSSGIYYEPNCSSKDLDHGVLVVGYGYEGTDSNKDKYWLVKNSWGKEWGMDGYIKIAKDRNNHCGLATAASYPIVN
Description: Inhibition of rat cathepsin L by fluorescence assay. In outline:
as §3

For data set [12], the target named is T3, Cathepsin K (Rattus norvegicus, UniProt O35186).
T3 sequence (O35186 whole entry): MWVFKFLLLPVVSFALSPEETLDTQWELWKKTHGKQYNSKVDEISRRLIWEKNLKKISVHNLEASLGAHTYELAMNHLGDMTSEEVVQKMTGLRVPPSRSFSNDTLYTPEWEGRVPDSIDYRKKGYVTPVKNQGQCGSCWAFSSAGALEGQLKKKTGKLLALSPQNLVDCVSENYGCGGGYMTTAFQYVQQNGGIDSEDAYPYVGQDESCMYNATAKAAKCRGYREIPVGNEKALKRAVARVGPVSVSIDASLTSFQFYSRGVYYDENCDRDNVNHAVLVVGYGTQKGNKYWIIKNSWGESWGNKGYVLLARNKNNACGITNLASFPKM
As to the kind of experiment: Inhibition of rat cathepsin K by fluorescence assay. The essentials: as §3

For data set [13], the species on record is Rattus norvegicus. Description: Selectivity for rat cathepsin S glycine 137 mutant over rat cathepsin L. In outline: as §2
Data set [14] can be described thus: Plasma clearance in Sprague-Dawley rat at 1 mg/kg, iv and 3 mg/kg, po by LC/MS analysis. It is filed as ADME, organism-based. The essentials:
as §4

A short description of data set [15]: Terminal elimination half life in Sprague-Dawley rat at 1 mg/kg, iv by LC/MS analysis. The note with it: in vivo. The format is ADME, organism-based. More on the design: dose 1 mg/kg, route intravenous. The essentials:
as §4

Data set [16] in a line: Bioavailability in Sprague-Dawley rat at 1 mg/kg, iv and 3 mg/kg, po by LC/MS analysis. It is filed as ADME, organism-based. The settings on record: in vivo. In outline:
as §4

Data set [17] can be described thus: Genotoxicity in liver S9 fraction by Ames test. It is filed as toxicity, subcellular. In outline: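 Standard Ames test run with liver S9 enzyme.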
For orientation: The Ames test uses bacterial strains that need an amino acid and regain growth without it when mutated back.

Data set [18] concerns Rattus norvegicus. As to the kind of experiment: Reversal of neuropathic mechanical hyperalgesia in Wistar rat sciatic nerve ligation model assessed as paw withdrawal threshold at 30 mg/kg, po administered twice daily for 5 days after 3 hrs. The format is functional. In outline: (§5)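 Partial sciatic nerve ligation in Wistar rats genotyped as 137Gly cathepsin S, with established mechanical hyperalgesia. Oral dosing in 0.5% methylcellulose/water; repeat regimen twice daily for 5 days, paw withdrawal thresholds 3 h post-dose. 6 animals/group; % reversal of hyperalgesia, mean ± SEM; ANOVA with Tukey's HSD versus vehicle.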

A further data set addresses Cytochrome P450 2D6 (Homo sapiens, UniProt P10635). As to the kind of experiment: Inhibition of CYP2D6 at 10 uM. It is filed as ADME. In outline: (§6)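 Tested against a panel of cytochrome P450 enzymes at a maximum concentration of 10 µM.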
The target of the next data set is Cytochrome P450 2C9 (Homo sapiens, UniProt P11712). As to the kind of experiment: Inhibition of CYP2C9 at 10 uM. It is filed as ADME. The essentials:
as §6

Data set [19] has as its target Cathepsin S (Mus musculus) (UniProt O70370). As to the kind of experiment: Inhibition of cathepsin S-mediated proteolytic cleavage of MHC2 associated invariant chain in mouse splenocytes assessed as induction of accumulation of lip10. It is filed as cell-based.
For another data set, the target named is Cytochrome P450 3A4 (Homo sapiens, UniProt P08684). Description: Inhibition of CYP3A4 at 10 uM. The format is ADME. In outline:
as §6

The target of a further data set is T4, Cytochrome P450 1A2 (Homo sapiens, UniProt P05177).
T4 sequence (P05177 whole entry): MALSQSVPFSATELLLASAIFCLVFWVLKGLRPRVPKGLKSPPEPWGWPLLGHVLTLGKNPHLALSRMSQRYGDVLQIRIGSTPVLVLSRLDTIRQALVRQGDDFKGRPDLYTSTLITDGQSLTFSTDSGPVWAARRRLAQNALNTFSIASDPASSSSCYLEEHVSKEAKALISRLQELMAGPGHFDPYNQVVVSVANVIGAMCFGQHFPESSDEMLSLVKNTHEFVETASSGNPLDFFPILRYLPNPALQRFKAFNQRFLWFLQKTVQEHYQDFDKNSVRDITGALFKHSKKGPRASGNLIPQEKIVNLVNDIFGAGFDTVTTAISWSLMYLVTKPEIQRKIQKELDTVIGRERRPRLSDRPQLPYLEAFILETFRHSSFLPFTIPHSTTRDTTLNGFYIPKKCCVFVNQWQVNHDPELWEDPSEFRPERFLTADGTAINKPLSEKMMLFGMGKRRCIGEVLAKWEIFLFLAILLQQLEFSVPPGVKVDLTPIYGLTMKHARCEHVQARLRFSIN
Description: Inhibition of CYP1A2 at 10 uM. The format is ADME. The essentials: as §6

A further data set addresses Cytochrome P450 2C19 (Homo sapiens, UniProt P33261). Description: Inhibition of CYP2C19 at 10 uM. The format is ADME. In outline: as §6
For data set [20], the system named is Rattus norvegicus. Description: Reversal of neuropathic mechanical hyperalgesia in Wistar rat sciatic nerve ligation model with cathepsin S glycine 137 mutation at 100 mg/kg, po. It is filed as functional. The essentials: as §5

One may read the IC50 as the midpoint of a concentration-inhibition curve. By Cmax is commonly meant the highest concentration seen after dosing. The term half-life denotes how long it takes for the measured level to halve. A lower half-life goes with rapid decline. By bioavailability is commonly meant dose-corrected exposure relative to a reference, in per cent. A higher bioavailability goes with much systemic uptake.

Sequence of Procathepsin L (Homo sapiens, UniProt P07711) (P07711 whole entry): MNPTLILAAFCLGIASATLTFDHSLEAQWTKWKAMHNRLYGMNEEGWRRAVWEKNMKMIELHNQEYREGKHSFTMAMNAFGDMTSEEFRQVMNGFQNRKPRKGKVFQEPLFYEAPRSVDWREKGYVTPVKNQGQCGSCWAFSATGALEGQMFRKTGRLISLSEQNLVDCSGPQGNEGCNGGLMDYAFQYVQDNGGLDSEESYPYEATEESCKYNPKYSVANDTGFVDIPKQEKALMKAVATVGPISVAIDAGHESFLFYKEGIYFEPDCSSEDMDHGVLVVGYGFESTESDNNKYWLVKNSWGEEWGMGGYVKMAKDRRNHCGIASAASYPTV
Sequence of Cathepsin S (Homo sapiens, UniProt P25774) (P25774 whole entry): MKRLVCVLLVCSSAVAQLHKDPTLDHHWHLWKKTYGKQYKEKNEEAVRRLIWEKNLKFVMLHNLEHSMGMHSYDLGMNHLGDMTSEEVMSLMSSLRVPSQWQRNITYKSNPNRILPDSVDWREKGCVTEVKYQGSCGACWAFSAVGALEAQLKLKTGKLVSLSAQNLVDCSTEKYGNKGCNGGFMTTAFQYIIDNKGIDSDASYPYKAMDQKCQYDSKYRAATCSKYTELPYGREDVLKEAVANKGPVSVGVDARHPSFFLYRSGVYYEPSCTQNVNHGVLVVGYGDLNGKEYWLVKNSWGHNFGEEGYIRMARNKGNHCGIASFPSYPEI
Sequence of Cytochrome P450 2C19 (P33261 whole entry): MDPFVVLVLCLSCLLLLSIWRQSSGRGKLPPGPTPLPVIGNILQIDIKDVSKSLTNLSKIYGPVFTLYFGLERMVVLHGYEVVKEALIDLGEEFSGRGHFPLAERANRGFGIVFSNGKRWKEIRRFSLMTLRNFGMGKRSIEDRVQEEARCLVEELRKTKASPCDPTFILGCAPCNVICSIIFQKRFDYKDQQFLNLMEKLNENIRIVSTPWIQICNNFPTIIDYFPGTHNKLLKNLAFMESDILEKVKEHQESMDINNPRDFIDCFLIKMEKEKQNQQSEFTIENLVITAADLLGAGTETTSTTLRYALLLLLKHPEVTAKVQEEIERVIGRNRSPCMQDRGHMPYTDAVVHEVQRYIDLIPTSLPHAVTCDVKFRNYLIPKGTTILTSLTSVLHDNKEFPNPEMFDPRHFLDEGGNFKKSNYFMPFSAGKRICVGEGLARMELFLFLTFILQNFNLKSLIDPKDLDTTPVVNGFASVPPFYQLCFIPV
Sequence of Cytochrome P450 2C9 (P11712 whole entry): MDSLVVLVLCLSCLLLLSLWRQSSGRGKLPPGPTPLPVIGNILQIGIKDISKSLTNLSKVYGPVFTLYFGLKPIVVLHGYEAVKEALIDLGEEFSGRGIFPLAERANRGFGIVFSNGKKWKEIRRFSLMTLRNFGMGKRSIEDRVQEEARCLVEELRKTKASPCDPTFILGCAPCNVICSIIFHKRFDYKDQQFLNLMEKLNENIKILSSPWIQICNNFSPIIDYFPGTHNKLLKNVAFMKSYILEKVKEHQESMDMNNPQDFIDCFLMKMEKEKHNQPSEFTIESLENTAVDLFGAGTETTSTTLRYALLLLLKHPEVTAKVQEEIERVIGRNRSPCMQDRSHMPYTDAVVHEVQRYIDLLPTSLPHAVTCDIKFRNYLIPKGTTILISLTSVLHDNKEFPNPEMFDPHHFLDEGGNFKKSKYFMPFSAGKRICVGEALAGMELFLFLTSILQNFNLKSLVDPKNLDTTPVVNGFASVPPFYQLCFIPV
Sequence of Cytochrome P450 2D6 (P10635 whole entry): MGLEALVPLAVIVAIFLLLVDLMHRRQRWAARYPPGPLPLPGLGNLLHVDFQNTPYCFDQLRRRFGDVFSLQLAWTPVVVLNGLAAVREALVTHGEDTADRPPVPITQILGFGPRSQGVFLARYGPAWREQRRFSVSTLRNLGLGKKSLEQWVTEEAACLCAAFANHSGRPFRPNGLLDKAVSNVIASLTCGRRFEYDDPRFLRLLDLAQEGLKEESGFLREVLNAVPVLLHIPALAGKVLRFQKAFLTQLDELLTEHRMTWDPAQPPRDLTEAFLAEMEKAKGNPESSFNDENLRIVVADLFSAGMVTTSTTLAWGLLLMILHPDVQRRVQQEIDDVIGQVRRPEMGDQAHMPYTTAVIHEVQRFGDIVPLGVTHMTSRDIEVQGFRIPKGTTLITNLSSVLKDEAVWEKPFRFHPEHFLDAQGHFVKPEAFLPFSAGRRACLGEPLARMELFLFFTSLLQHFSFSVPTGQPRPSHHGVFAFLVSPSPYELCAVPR
Sequence of Cytochrome P450 3A4 (P08684 whole entry): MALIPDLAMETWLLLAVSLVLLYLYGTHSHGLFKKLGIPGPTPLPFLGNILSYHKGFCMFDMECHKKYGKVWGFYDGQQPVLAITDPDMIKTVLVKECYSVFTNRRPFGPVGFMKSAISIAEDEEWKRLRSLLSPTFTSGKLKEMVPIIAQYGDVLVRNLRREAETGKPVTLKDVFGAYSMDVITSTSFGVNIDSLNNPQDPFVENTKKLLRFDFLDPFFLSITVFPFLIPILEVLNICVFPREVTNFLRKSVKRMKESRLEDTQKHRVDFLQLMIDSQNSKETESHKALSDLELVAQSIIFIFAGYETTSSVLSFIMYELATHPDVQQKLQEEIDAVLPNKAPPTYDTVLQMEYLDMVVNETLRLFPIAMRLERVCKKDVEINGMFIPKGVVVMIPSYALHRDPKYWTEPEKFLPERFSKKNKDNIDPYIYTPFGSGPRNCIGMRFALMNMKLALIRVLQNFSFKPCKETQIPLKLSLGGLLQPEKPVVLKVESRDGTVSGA

As for `CC(=O)N1CCCN(c2ccc(OCc3cc4cnc(C#N)nc4n3CCC3CCCCC3)cc2)CC1`, the results for the IC50 at Procathepsin L [1], on Cathepsin S [2] and at Cathepsin K [3] were above 1000 nM, 11 nM and 290 nM, respectively.

On to `CC(=O)N1CCN(c2ccc(OCc3cc4cnc(C#N)nc4n3CCC3CCCC3)cc2)CC1`, for which the IC50 was found to be 2300 nM on Procathepsin L [1], 5 nM at Cathepsin S [2] and 79 nM on Cathepsin K [3].

As to `CC(=O)N1CCN(c2ccc(OCc3cc4cnc(C#N)nc4n3CCc3ccc(Cl)cc3)cc2)CC1`, the IC50 at Procathepsin L [1] was above 1000 nM; at Cathepsin S [2], 17 nM; on Cathepsin K [3] it was above 1000 nM.

Take `CC(=O)N1CCN(c2ccc(OCc3cc4cnc(C#N)nc4n3CCC3CCCCC3)cc2)CC1`: the Activity in the data set listed under Rattus norvegicus [4], in the data set listed under Rattus norvegicus [6] and in the data set filed under Rattus norvegicus [13] was above 100 each time. In addition, the IC50 in data set [5] is 10 nM; at Procathepsin L [1], 5200 nM; on Cathepsin S [8], 10 nM; at Cathepsin K [3] it was 1650 nM; in data set [9] it was above 10000 nM; against Procathepsin L [11], above 10000 nM. This compound also gave a 50% inhibitory concentration (IC50) against Cathepsin K [12] above 10000 nM. In addition, the Cmax in data set [7] worked out at 61 nM. Also, in data set [10], the Vd was determined as 5.6 L/kg. This compound also showed a clearance in data set [14] of 65 mL/min/kg. In data set [15], this compound had a half-life of 1.1 h. Further, the bioavailability in data set [16] stood at 53%.

With `CC(=O)N1CCN(c2ccc(OCc3cc4cnc(C#N)nc4n3CCC3CCCCC3)cc2F)CC1`, the results for the IC50 at Procathepsin L [1], at Cathepsin S [2] and on Cathepsin K [3] were above 1000 nM, 9 nM and above 1000 nM, respectively.

As to `CC(=O)N1CCN(c2ccc(OCc3cc4cnc(C#N)nc4n3CCC3CCCCC3)c(F)c2)CC1`, the Activity in the data set listed under Rattus norvegicus [4] is above 100; in [17], “Non-toxic”; in the data set with Rattus norvegicus [18], 63%; on Cytochrome P450 2D6, “Not Active”; in the data set filed under Rattus norvegicus [6], above 100; on Cytochrome P450 2C9, “Not Active”. Also, the Activity result is “Dose-dependent effect” in [19]; “Not Active” on Cytochrome P450 3A4; above 100 in the data set listed under Rattus norvegicus [13]; “Not Active” on Cytochrome P450 1A2; “Not Active” at Cytochrome P450 2C19; 54% in the data set on Rattus norvegicus [20]. Further, the IC50 was 12 nM in data set [5]; 6800 nM on Procathepsin L [1]; 18 nM at Cathepsin S [2]; 14 nM against Cathepsin S [8]; 5900 nM on Cathepsin K [3]; above 10000 nM in data set [9]. Besides, the IC50 against Procathepsin L [11] and at Cathepsin K [12] was above 10000 nM each time. This compound also displayed a Cmax in [7] of 30 nM. In data set [10], this compound registered a Vd of 5.7 L/kg. Further, the clearance in data set [14] was 45 mL/min/kg. The compound further gave a half-life in data set [15] of 1.7 h. In [16], the bioavailability was 24%.

With `CC(=O)N1CCN(c2ccc(OCc3cc4cnc(C#N)nc4n3CCC3CCCCCC3)cc2)CC1`, the values for the IC50 on Procathepsin L [1], on Cathepsin S [2] and on Cathepsin K [3] were above 2000 nM, 50 nM and above 2000 nM, respectively.
